Where a chain is given by its changes, count along the chain named. “Also recorded” adds a separate entry of the source. Like-named read-outs stand apart in the source and are kept apart here. Values belong to the compound of their own block, whether it stands above or below them.
What was measured:
[1] = biological target: Gαo (UniProt P59215); test: flow cytometry protein interaction assay
[2] = biological target: T1, 160C RGS8 (C107S) (Homo sapiens, UniProt P57771, C89S); test: FCPIA, 160C RGS8/Gαo binding
T1 sequence (P57771 56-171 C89S): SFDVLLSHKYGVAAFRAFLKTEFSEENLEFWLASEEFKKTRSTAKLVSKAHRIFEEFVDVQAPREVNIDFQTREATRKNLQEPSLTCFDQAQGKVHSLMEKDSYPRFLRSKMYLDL
Procedure, shortened: (§1)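 RGS8 homology domain (N-terminal 6×His, pQE-80) with Cys→Ser site-directed mutations was chemically biotinylated on amines and loaded on avidin microspheres. Beads were treated with test compound or vehicle for 15 min at room temperature, then mixed with AlexaFluor-532-labelled Gαo plus GDP and aluminium fluoride. Binding was read by Luminex flow cytometry. Values are mean±SEM of three independent experiments.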

[3] = biological target: T2, 107C RGS8 (C160S) (Homo sapiens, UniProt P57771, C142S); test: FCPIA, 107C RGS8/Gαo binding
T2 sequence (P57771 74-189 isoform P57771-2 C160S): T1 sequence (P57771 56-171 C89S) with S34C, C87S
Procedure, shortened: as §1

[4] = biological target: T3, WT RGS8 (Homo sapiens, UniProt P57771); test: Gel filtration then FCPIA competition, WT RGS8; format: binding
T3 sequence (P57771 56-171 limits assumed): T1 sequence (P57771 56-171 C89S) with S34C

[5] = biological target: T4, RGS8-stimulated GTP hydrolysis by Gαo (Homo sapiens, UniProt P57771); test: Single turnover GTPase assay, RGS8 GAP activity; format: biochemical
T4 sequence (P57771 56-171 limits assumed): T1 sequence (P57771 56-171 C89S) with S34C
Procedure, shortened: (§2)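 Single-turnover measurement of Gαo GTP hydrolysis, with or without RGS4 or RGS8, in the presence of test compound, following a previously published method. The RGS8 homology domain was an N-terminal 6×His construct from pQE-80 carrying native Cys107 and Cys160. All proteins were purified to >90% homogeneity, and Gαo activity was confirmed by [35S]GTPγS binding. Output is the GTP hydrolysis rate constant k (sec−1).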

[6] = biological target: T5, RGS8 (Homo sapiens, UniProt P57771); test: FCPIA, RGS8/Gαo binding
T5 sequence (P57771 56-171 limits assumed): T1 sequence (P57771 56-171 C89S) with S34C

[7] = biological target: T6, RGS8Cys− (Homo sapiens, UniProt P57771, C142S/C89S); test: ESI-LC/MS protein adduct analysis, RGS8Cys−; conditions: RGS8Cys− mutant
T6 sequence (P57771 74-189 isoform P57771-2 C107S/C160S): T1 sequence (P57771 56-171 C89S) with C87S

[8] = biological target: T7, papain (Carica papaya, UniProt P00784); test: Papain activity assay; format: biochemical
T7 sequence (P00784 134-345): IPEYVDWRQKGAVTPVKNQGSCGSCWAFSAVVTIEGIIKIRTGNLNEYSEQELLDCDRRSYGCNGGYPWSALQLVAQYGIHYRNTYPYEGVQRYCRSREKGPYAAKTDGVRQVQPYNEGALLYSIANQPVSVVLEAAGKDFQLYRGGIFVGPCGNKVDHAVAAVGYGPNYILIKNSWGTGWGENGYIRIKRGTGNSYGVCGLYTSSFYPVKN
Procedure, shortened: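 FITC-casein was added to 250 nM final. Fluorescence (ex 485/em 520 nm) was read at intervals in the dark, and concentration dependence was taken at 5 min. Values are mean±SEM of three independent experiments.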

[9] = biological target: T8, Gαo (Homo sapiens, UniProt P09471); test: Single turnover GTPase assay, intrinsic Gαo rate; format: biochemical; conditions: 100 μM
Procedure, shortened: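 N-terminally 6×His-tagged Gαo was purified to >90% homogeneity. Single-turnover hydrolysis of isotopically diluted γ[32P]GTP was measured. Results are expressed as the rate constant k (sec−1) of GTP hydrolysis.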

[10] = tested on: Gαo-dependent membrane translocation of GFP-RGS4 in HEK293T cells; test: RGS4 membrane translocation in living cells; format: cell-based, human; conditions: 100 μM
[11] = biological target: T9, RGS4 wild Type (Homo sapiens, UniProt P49798); test: FCPIA, RGS4/Gαo binding
T9 sequence (P49798 52-205 limits assumed): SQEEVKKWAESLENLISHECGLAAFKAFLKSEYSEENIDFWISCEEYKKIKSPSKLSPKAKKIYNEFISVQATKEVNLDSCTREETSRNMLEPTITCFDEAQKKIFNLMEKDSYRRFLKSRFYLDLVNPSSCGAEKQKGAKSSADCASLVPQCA

[12] = biological target: T10, RGS16 (Homo sapiens, UniProt O15492); test: FCPIA, RGS16/Gαo binding
T10 sequence (O15492 1-202): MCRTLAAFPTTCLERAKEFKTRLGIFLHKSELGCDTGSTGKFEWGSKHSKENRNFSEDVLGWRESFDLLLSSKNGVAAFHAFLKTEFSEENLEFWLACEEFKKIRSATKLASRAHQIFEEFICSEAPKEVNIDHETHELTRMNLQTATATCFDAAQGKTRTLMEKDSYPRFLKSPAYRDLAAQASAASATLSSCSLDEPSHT

[13] = biological target: T11, 160C RGS8 (Homo sapiens, UniProt P57771, C89S); test: Gel filtration after compound treatment, 160C RGS8
T11 sequence (P57771 56-171 C89S): T1 sequence (P57771 56-171 C89S)

[14] = biological target: T3, WT RGS8; test: ESI-LC/MS protein adduct analysis, WT RGS8; conditions: WT RGS8 2 μM
[15] = biological target: T5, RGS8; test: ThermoFluor thermal stability, RGS8; format: binding
[16] = biological target: T12, RGS19 (Homo sapiens, UniProt P49795); test: FCPIA, RGS19/Gαo binding
T12 sequence (P49795 1-206 limits assumed): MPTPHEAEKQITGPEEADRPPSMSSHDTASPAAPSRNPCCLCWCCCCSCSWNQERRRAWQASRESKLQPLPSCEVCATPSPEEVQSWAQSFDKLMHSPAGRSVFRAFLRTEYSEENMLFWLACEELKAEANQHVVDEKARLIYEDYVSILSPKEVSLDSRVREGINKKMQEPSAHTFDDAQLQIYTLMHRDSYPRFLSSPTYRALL
Procedure, shortened: (§3)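 Constructs were RGS19 ΔC11 as an MBP/10×His fusion and the RGS7 homology domain as a GST fusion. Each was chemically biotinylated, immobilised on avidin microspheres and pretreated with test compound or vehicle for 15 min at room temperature. Beads were then mixed with AlexaFluor-532-Gαo plus GDP/AlF and binding was read by flow cytometry. IC50 is the mean±SEM of at least three independent experiments.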

[17] = biological target: T13, RGS7 (Homo sapiens, UniProt P49802); test: FCPIA, RGS7/Gαo binding
T13 sequence (P49802 333-448 limits assumed): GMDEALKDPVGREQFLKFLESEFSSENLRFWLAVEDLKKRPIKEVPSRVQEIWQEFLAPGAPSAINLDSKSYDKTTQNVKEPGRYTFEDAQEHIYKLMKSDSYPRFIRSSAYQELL
Procedure, shortened: as §3

[18] = biological target: T14, RGS4-stimulated GTP hydrolysis by Gαo (Homo sapiens, UniProt P49798); test: Single turnover GTPase assay, RGS4 GAP activity; format: biochemical
T14 sequence (P49798 52-205 limits assumed): T9 sequence (P49798 52-205 limits assumed)
Procedure, shortened: as §2

[19] = biological target: T15, RGS8cys− (C160S/C107S) (Homo sapiens, UniProt P57771, C142S/C89S); test: FCPIA, RGS8cys−/Gαo binding
T15 sequence (P57771 56-171 C89S/C142S): T1 sequence (P57771 56-171 C89S) with C87S
Procedure, shortened: as §1

[20] = biological target: T16, 107C RGS8 (Homo sapiens, UniProt P57771, C142S); test: Gel filtration then FCPIA competition, 107C RGS8; format: binding; conditions: 107C RGS8 after gel filtration
T16 sequence (P57771 74-189 isoform P57771-2 C160S): T1 sequence (P57771 56-171 C89S) with S34C, C87S

[21] = biological target: T17, RGS4 (Homo sapiens, UniProt P49798); test: ThermoFluor thermal stability, RGS4; format: binding
T17 sequence (P49798 52-205 limits assumed): T9 sequence (P49798 52-205 limits assumed)

[22] = biological target: T8, Gαo; test: ThermoFluor thermal stability, Gαo; format: binding
[23] = read-out: irreversible inhibition of Gα binding after extensive washing
[24] = read-out: total amount of inhibition (without a wash step)
[25] = 100 μM, FITC-casein proteolysis
[26] = concentration dependence or concentration not stated

T8 sequence (P09471 whole entry): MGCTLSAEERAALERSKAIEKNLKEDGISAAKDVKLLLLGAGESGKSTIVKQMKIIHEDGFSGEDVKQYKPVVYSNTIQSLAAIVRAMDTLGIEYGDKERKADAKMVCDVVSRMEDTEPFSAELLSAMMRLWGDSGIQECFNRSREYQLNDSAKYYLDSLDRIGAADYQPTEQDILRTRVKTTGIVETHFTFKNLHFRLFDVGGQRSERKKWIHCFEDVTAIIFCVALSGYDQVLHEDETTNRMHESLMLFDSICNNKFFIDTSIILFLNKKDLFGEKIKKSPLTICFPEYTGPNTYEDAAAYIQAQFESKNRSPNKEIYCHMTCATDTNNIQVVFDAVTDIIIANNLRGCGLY
Sequence of Gαo (UniProt P59215) (P59215 whole entry): as the sequence (P09471 whole entry) above, with I93V, A104S, T292P, P294S, A306T counted along it

fold less potent at competing for Gα binding than vehicle-treated RGS8 [1]: 14 fold
Compound: WT RGS8 treated with CCG-50014 (with its covalently attached CCG-50014), recovered from gel filtration (domain or fragment)

Compound: Cc1ccc(-n2sc(=O)n(Cc3ccc(F)cc3)c2=O)cc1 [CCG-50014, 4-(4-fluorobenzyl)-2-p-tolyl-1,2,4-thiadiazolidine-3,5-dione]
IC50 [2]: 0.71 µM
reversibility of inhibition after washing ([2]; 160C RGS8, 20 μM): completely irreversible
Hill Coefficient ([2]; FCPIA, 160C RGS8, Fig. 5): −0.36
inhibition at 20 µM [2, 23]: ~50%
inhibition at 20 µM [2, 24]: 56 ± 1%
IC50 [3]: 46.5 µM
reversibility of inhibition after washing ([3]; 107C RGS8, 20 μM): partially reversed
Hill Coefficient ([3]; FCPIA, 107C RGS8, Fig. 5): −0.54
inhibition at 20 µM [3, 23]: ~20%
inhibition at 20 µM [3, 24]: 45 ± 2%
residual inhibition after gel filtration [4]: > 90%
effect on GTPase accelerating (GAP) activity of RGS8 on Gαo [5]: concentration-dependently inhibits the GAP activity; also recorded: inhibited the GTPase accelerating activity
inhibition of RGS8/Gαo binding (in words) ([6]; FCPIA): fully inhibits
Hill Slope ([6]; FCPIA, RGS8): −0.99
Hill Coefficient ([6]; FCPIA, wildtype RGS8, Fig. 5): −0.79
IC50 ([6]; IC50 (μM), FCPIA, wildtype RGS8, Fig. 5, three experiments): 6.1 µM
reversibility of inhibition after washing with DTT ([6]; RGS8 beads, 100 μM for 15 minutes, wash with 1 mM DTT): partially reversed
reversibility of inhibition after washing ([6]; RGS8 beads, 100 μM for 15 minutes, wash without DTT): irreversible inhibitor
inhibition at 20 µM ([6]; read-out: total amount of inhibition (without a wash step), WT RGS8, 20 μM): 64 ± 2%
adduct formation by LC-MS [7]: No adducts are observed
effect on papain activity [8, 25]: no effect
effect on intrinsic rate of GTP hydrolysis by Gαo [9]: did not alter
effect on Gαo-dependent membrane localization of GFP-RGS4 [10]: reversed the membrane localization; also recorded: significant decrease
selectivity for RGS4 over RGS8 and RGS16 ([11]; FCPIA IC50 values): > 100 fold
inhibitory activity against the RGS4-Gαo protein-protein interaction at pH 6.5 ([11]; FCPIA at pH 6.5 (control for papain assay)): retains full inhibitory activity
Hill Slope ([11]; FCPIA, RGS4 wild type): −1.53
reversibility of inhibition after washing with DTT ([11]; RGS4 beads, 100 μM for 15 minutes, wash with 1 mM DTT): partially reversed
reversibility of inhibition after washing ([11]; RGS4 beads, 100 μM for 15 minutes, wash without DTT): irreversible inhibitor
inhibition of RGS16/Gαo binding (in words) [12]: fully inhibits
Hill Slope ([12]; RGS16): −1.33
state of the protein after compound treatment [13]: formed aggregates; also recorded: completely (and visually) aggregates
adduct formation by LC-MS [14]: covalent adduct
effect on thermal stability of RGS8 [15]: thermally destabilizes
effect on thermal stability of RGS8 ([15]; listed as CCGA-50014): concentration-dependently destabilized
inhibition of RGS19/Gαo binding (in words) [16]: fully inhibits
Hill Slope ([16]; RGS19): −0.61
IC50 [17]: > 200 µM
inhibition of RGS7/Gαo binding (in words) ([17]; FCPIA): did not have activity
effect on GTPase accelerating (GAP) activity of RGS4 on Gαo [18]: concentration-dependently inhibits the GAP activity; also recorded: inhibited the GTPase accelerating activity
IC50 [19]: > 100 µM
competition for Gαo binding, treated versus vehicle-treated protein [20]: no discernable difference
effect on thermal stability of RGS4 [21]: concentration-dependently destabilized
effect on thermal stability of Gαo [22]: no effect

Compound: CCN1C(=O)C=CC1=O [NEM, N-ethyl maleimide, reference compound]
inhibition of RGS8/Gαo binding (in words) ([6]; FCPIA): no effect
effect on papain activity [8, 26]: no effect

Compound: NC(=O)CI [iodoacetamide]
effect on papain activity [8, 25]: markedly inhibits
effect on papain activity [8, 26]: concentration-dependently inhibited
effect on papain activity ([8]; concentration dependence or concentration not stated, listed as IA): inhibited the proteolytic activity of papain in a concentration-dependent manner
